Data: PMC3797290 (Experimental and Therapeutic Medicine, 2013)

Tests used:
E. coli 31–97 = test: Interaction study, checkerboard titration; format: cell-based, Escherichia coli
MS S. aureus 14–99 = test: Interaction study, checkerboard titration; format: cell-based, Staphylococcus aureus; conditions: antibiotic in combination with RNL (ranalexin)
Outline: (§1)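 Checkerboard titration of peptide plus clinical antibiotic against representative clinical MS S. aureus isolates in polypropylene microtiter plates. […] Mueller-Hinton broth, inoculum 5×10^5 cfu/ml, 18 h at 35°C in air. MIC is the lowest concentration inhibiting visible growth. FIC index = A/MICA + B/MICB; synergy ≤0.5.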

P. aeruginosa 8–97 = test: Interaction study, checkerboard titration; format: cell-based, Pseudomonas aeruginosa; conditions: antibiotic in combination with RNL (ranalexin)
MS S. aureus 21–99 = test: Interaction study, checkerboard titration; format: cell-based, Staphylococcus aureus; conditions: antibiotic in combination with RNL (ranalexin)
MS S. aureus 15–99 = test: Interaction study, checkerboard titration; format: cell-based, Staphylococcus aureus; conditions: antibiotic in combination with RNL (ranalexin)
Outline: as §1

E. coli ATCC 25922 = test: Interaction study, checkerboard titration; format: cell-based, Escherichia coli; conditions: antibiotic in combination with RNL (ranalexin)
E. coli 7–98 = test: Interaction study, checkerboard titration; format: cell-based, Escherichia coli
MS S. aureus 56–96 = test: Interaction study, checkerboard titration; format: cell-based, Staphylococcus aureus; conditions: antibiotic in combination with RNL (ranalexin)
P. aeruginosa = conditions: at 2 mg/l, in vitro, cited from earlier work; for effect on P. aeruginosa at 48 h: incubation continued for 48 h
[1] = antibiotic in combination with MG II (magainin II)
[2] = antibiotic in combination with RNL (ranalexin)

**Q.** What does the source list for `CO/N=C(\C(=O)N[C@@H]1C(=O)N2C(C(=O)O)=C(CSc3nc(=O)c(=O)[nH]n3C)CS[C@H]12)c1csc(N)n1` [CRO, ceftriaxone]?
**A.** FIC index (E. coli 31–97; [1]): 0.312; FIC index (E. coli 31–97; [2]): 1.250; FIC index (MS S. aureus 14–99): 1.000; FIC index (P. aeruginosa 8–97): 0.750; FIC index (MS S. aureus 21–99): 1.500; FIC index (MS S. aureus 15–99): 1.250; FIC index (E. coli ATCC 25922): 1.000; FIC index (E. coli 7–98; [1]): 0.250; FIC index (E. coli 7–98; [2]): 1.250; FIC index (MS S. aureus 56–96): 1.500

**Q.** What does the source list for `CCN1CCN(C(=O)N[C@@H](C(=O)N[C@@H]2C(=O)N3[C@@H]2SC(C)(C)[C@@H]3C(=O)O)c2ccccc2)C(=O)C1=O` [PIP, piperacillin]?
**A.** FIC index (E. coli 31–97; [1]): 0.312; FIC index (E. coli 31–97; [2]): 1.250; FIC index (P. aeruginosa 8–97): 1.000; FIC index (E. coli ATCC 25922): 0.750; FIC index (E. coli 7–98; [1]): 0.250; FIC index (E. coli 7–98; [2]): 1.000

**Q.** For `C[C@H]1c2cccc(O)c2C(=O)C2=C(O)[C@]3(O)C(=O)C(C(N)=O)=C(O)[C@@H](N(C)C)[C@@H]3[C@@H](O)[C@@H]21` [D, doxycycline], which FIC index (E. coli 31–97; [1]) is on record?
**A.** The FIC index was 1.250.

**Q.** And the FIC index (E. coli 31–97; [2])?
**A.** The FIC index was 0.375.

**Q.** And the FIC index (MS S. aureus 14–99)?
**A.** The FIC index was 0.312.

**Q.** And the FIC index (P. aeruginosa 8–97)?
**A.** Its FIC index is 0.312.

**Q.** What about the FIC index (MS S. aureus 21–99) of the same compound?
**A.** The FIC index was 0.187.

**Q.** And the FIC index (MS S. aureus 15–99)?
**A.** The FIC index was 0.250.

**Q.** What about the FIC index (E. coli ATCC 25922) of the same compound?
**A.** The FIC index was 0.312.

**Q.** And the FIC index (E. coli 7–98; [1])?
**A.** The FIC index was 2.000.

**Q.** And the FIC index (E. coli 7–98; [2])?
**A.** Its FIC index is 0.312.

**Q.** What about the FIC index (MS S. aureus 56–96) of the same compound?
**A.** The FIC index was 0.312.

**Q.** For `C[C@@H](O)[C@H]1C(=O)N2C(C(=O)O)=C(S[C@@H]3CN[C@H](C(=O)N(C)C)C3)[C@H](C)[C@H]12` [MEM, meropenem], which FIC index (E. coli 31–97; [1]) is on record?
**A.** Its FIC index is 0.375.

**Q.** And the FIC index (E. coli 31–97; [2])?
**A.** The FIC index was 1.000.

**Q.** And the FIC index (MS S. aureus 14–99)?
**A.** Its FIC index is 1.250.

**Q.** What about the FIC index (P. aeruginosa 8–97) of the same compound?
**A.** The FIC index was 1.000.

**Q.** What about the FIC index (MS S. aureus 21–99) of the same compound?
**A.** Its FIC index is 1.500.

**Q.** What about the FIC index (MS S. aureus 15–99) of the same compound?
**A.** The FIC index was 1.500.

**Q.** What about the FIC index (E. coli ATCC 25922) of the same compound?
**A.** The FIC index was 0.750.

**Q.** And the FIC index (E. coli 7–98; [1])?
**A.** The FIC index was 0.375.

**Q.** What about the FIC index (E. coli 7–98; [2]) of the same compound?
**A.** Its FIC index is 1.500.

**Q.** What about the FIC index (MS S. aureus 56–96) of the same compound?
**A.** The FIC index was 1.250.

**Q.** With amoxicillin-clavulanate [AMC] as the compound, how does the FIC index (E. coli 31–97; [1]) read?
**A.** Its FIC index is 0.312.

**Q.** What about the FIC index (MS S. aureus 14–99) of the same compound?
**A.** Its FIC index is 1.000.

**Q.** What about the FIC index (P. aeruginosa 8–97) of the same compound?
**A.** The FIC index was 1.000.

**Q.** And the FIC index (MS S. aureus 15–99)?
**A.** The FIC index was 1.500.

**Q.** What about the FIC index (E. coli ATCC 25922) of the same compound?
**A.** Its FIC index is 1.500.

**Q.** And the FIC index (E. coli 7–98; [1])?
**A.** Its FIC index is 0.187.

**Q.** What about the FIC index (E. coli 7–98; [2]) of the same compound?
**A.** Its FIC index is 1.000.

**Q.** What does the source list for `CC[C@H]1OC(=O)[C@H](C)[C@@H](O[C@H]2C[C@@](C)(OC)[C@@H](O)[C@H](C)O2)[C@H](C)[C@@H](O[C@@H]2O[C@H](C)C[C@H](N(C)C)[C@H]2O)[C@](C)(OC)C[C@@H](C)C(=O)[C@H](C)[C@@H](O)[C@]1(C)O` [CLR, clarithromycin]?
**A.** FIC index (E. coli 31–97; [1]): 1.500; FIC index (E. coli 31–97; [2]): 0.312; FIC index (MS S. aureus 14–99): 0.250; FIC index (P. aeruginosa 8–97): 0.375; FIC index (MS S. aureus 21–99): 0.250; effect on P. aeruginosa cell growth at 24 h (P. aeruginosa): no effect on cell growth; effect on P. aeruginosa at 48 h (P. aeruginosa): bactericidal; FIC index (MS S. aureus 15–99): 0.187; FIC index (E. coli ATCC 25922): 0.375; FIC index (E. coli 7–98; [1]): 1.500; FIC index (E. coli 7–98; [2]): 0.312; FIC index (MS S. aureus 56–96): 0.312

**Q.** For polymyxin E [POL-E], which FIC index (E. coli 31–97; [1]) is on record?
**A.** The FIC index was 1.500.

**Q.** What about the FIC index (E. coli 31–97; [2]) of the same compound?
**A.** The FIC index was 0.250.

**Q.** And the FIC index (P. aeruginosa 8–97)?
**A.** Its FIC index is 0.250.

**Q.** What about the FIC index (E. coli ATCC 25922) of the same compound?
**A.** The FIC index was 0.187.

**Q.** And the FIC index (E. coli 7–98; [2])?
**A.** The FIC index was 0.312.

**Q.** Which “effect on P. aeruginosa cell growth at 24 h” value (P. aeruginosa) does the source give for `CC[C@H]1OC(=O)[C@H](C)[C@@H](O[C@H]2C[C@@](C)(OC)[C@@H](O)[C@H](C)O2)[C@H](C)[C@@H](O[C@@H]2O[C@H](C)C[C@H](N(C)C)[C@H]2O)[C@](C)(O)C[C@@H](C)C(=O)[C@H](C)[C@@H](O)[C@]1(C)O` [erythromycin] here?
**A.** Its value is “no effect on cell growth”.

**Q.** What about the “effect on P. aeruginosa at 48 h” value (P. aeruginosa) of the same compound?
**A.** The value was “bactericidal”.

**Q.** Which FIC index (E. coli 31–97; [1]) does the source give for `CC(C)(O/N=C(\C(=O)N[C@@H]1C(=O)N2C(C(=O)[O-])=C(C[n+]3ccccc3)CS[C@H]12)c1csc(N)n1)C(=O)O` [CAZ, ceftazidime] here?
**A.** Its FIC index is 0.187.

**Q.** What about the FIC index (P. aeruginosa 8–97) of the same compound?
**A.** The FIC index was 1.500.

**Q.** What about the FIC index (E. coli 7–98; [1]) of the same compound?
**A.** The FIC index was 0.312.
